Results on 6 molecules are retold here after ChEMBL document CHEMBL1156170, “Enhanced Nrf2-dependent induction of glutathione in mouse embryonic fibroblasts by isoselenocyanate analog of sulforaphane” (Bioorg Med Chem Lett, 2010).

Data set [1] deals with HepG2. Kind of data set: Cytotoxicity against human HepG2 cells assessed as cell viability at 10 uM after 6 hrs by MTS assay. The class given is functional, cell-based. A general note: Formazan colour is commonly taken as a measure of viable cells.
The test system of data set [2] is HepG2. Kind of data set: Cytotoxicity against human HepG2 cells assessed as cell viability at 50 uM after 6 hrs by MTS assay. In kind it is functional, cell-based.
Data set [3] has as its target T1, Nuclear factor erythroid 2-related factor 2 (Mus musculus) (UniProt Q60795).
T1 sequence (whole entry): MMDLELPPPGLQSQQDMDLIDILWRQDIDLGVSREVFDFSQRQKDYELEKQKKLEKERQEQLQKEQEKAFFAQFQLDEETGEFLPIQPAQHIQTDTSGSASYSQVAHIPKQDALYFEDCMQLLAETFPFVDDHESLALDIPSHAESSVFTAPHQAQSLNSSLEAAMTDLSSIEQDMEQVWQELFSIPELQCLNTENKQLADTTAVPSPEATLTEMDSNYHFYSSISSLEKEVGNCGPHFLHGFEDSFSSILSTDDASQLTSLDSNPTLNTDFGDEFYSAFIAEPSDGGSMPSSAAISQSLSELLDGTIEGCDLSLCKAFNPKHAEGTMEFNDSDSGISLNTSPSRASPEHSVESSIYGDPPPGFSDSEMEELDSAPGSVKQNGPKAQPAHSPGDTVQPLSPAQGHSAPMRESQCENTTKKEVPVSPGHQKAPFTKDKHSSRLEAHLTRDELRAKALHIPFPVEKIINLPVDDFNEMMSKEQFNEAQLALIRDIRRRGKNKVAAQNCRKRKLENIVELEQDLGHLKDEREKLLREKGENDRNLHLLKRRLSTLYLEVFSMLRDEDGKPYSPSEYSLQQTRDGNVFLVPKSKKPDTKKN
Put plainly: Induction of nuclear NrF2 expression in wild type MEF […] at 10 to 20 uM after 24 hrs by Western blotting relative to control. The class given is functional. A digest of the protocol:
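Wildtype MEF at 50% confluence treated with vehicle or 10 or 20 μM for 24 h; washed, trypsinized, nuclear extracts prepared. 20 μg nuclear protein per lane, 4-20% gradient gel, nitrocellulose, milk block, primary antibody overnight 4 °C, HRP secondary, chemiluminescence. Nrf2 band normalized to Lamin A, then to vehicle control; mean ± SD, n=3.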
On the technique in general: A western blot detects proteins with antibodies after separation by electrophoresis.

Data set [4] concerns the target T1, Nuclear factor erythroid 2-related factor 2 (Mus musculus). Put plainly: Induction of nuclear NrF2-mediated GCLc expression in wild type MEF at 20 uM after 24 hrs by Western blotting relative to control. The class given is functional. The gist of the method: (§1)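 Wildtype or Nrf2−/− MEF at 50% confluence given vehicle or 10 or 20 μM for 24 h; cytoplasmic extracts, 50 μg protein per lane, 4-20% gradient gel, nitrocellulose, western blot for GCLc with HRP secondary and chemiluminescence. GCLc normalized to actin, then to vehicle control; mean ± SD of 3 independent experiments.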

Data set [5] has the same target. Kind of data set: Induction of NrF2-mediated glutathione production in wild type MEF at 10 uM after 24 hrs using Elmans reagent relative to control. The class given is functional. The gist of the method: (§2)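 Wildtype or Nrf2−/− MEF at 50% confluence given vehicle or 10 or 20 μM for 0, 6, 9 or 24 h; washed, lysed in 5% metaphosphoric acid, protein removed by centrifugation. Free GSH by enzymatic recycling with Ellman's reagent, absorbance over time; normalized to BCA protein and to vehicle control; mean ± SD, n=3.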

Data set [6] deals with T2, Nuclear factor erythroid 2-related factor 2 (Homo sapiens) (UniProt Q16236).
T2 sequence (whole entry): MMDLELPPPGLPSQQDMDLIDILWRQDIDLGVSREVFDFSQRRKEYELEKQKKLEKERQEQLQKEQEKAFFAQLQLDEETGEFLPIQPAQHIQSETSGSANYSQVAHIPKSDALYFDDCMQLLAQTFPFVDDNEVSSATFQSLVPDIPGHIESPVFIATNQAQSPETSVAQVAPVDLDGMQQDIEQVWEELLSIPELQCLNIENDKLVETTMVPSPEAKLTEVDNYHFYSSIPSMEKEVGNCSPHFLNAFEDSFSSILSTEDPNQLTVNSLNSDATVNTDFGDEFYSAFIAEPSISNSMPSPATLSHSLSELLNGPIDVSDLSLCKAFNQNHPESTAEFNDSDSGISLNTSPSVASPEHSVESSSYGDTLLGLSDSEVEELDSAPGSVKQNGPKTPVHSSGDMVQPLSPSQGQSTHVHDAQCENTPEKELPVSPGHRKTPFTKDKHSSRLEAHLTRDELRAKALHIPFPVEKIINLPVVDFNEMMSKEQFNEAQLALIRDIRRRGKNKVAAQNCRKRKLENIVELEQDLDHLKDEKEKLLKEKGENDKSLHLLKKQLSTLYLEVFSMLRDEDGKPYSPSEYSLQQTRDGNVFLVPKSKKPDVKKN
Kind of data set: Induction of NrF2 in human HepG2 cells at 10 uM after 6 hrs by ARE-luciferase reporter gene assay. The class given is functional, cell-based. A digest of the protocol:
(§3)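 HepG2 ARE-luciferase reporter cells at 50% confluence, fresh medium with vehicle or 5, 10 or 20 μM compound for 6 h. Washed in PBS, lysed, luciferase activity of extracts read in single-tube luminometer; normalized to vehicle control; mean ± SD of 3 independent experiments.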
A general note: A reporter such as luciferase makes a cellular process visible.

For data set [7], the target named is T2, Nuclear factor erythroid 2-related factor 2 (Homo sapiens). Put plainly: Induction of NrF2 in human HepG2 cells at 20 uM after 6 hrs by ARE-luciferase reporter gene assay relative to control. The class given is functional, cell-based. The gist of the method:
as §3

Data set [8] concerns the target T1, Nuclear factor erythroid 2-related factor 2 (Mus musculus). Kind of data set: Induction of NrF2-mediated glutathione production in wild type MEF at 20 uM after 24 hrs using Elmans reagent relative to control. In kind it is functional. A digest of the protocol: as §2
Data set [9] shares this target. Put plainly: Reduction of NrF2-mediated glutathione production in wild type MEF at 10 uM after 6 hrs using Elmans reagent relative to control. In kind it is functional. Further details: scale not given: the % may be the effect or the level left. A digest of the protocol:
as §2

Data set [10] shares this target. Put plainly: Reduction of NrF2-mediated glutathione production in wild type MEF at 20 uM after 6 hrs using Elmans reagent relative to control. In kind it is functional. The arrangement: scale not given: the % may be the effect or the level left. A digest of the protocol: as §2
Data set [11] relates to HepG2. Kind of data set: Cytotoxicity against human HepG2 cells assessed as cell viability at 50 uM after 6 hrs by MTS assay relative to control. The class given is functional. Particulars: HepG2, 6 h, read-out: Activity.
Data set [12] deals with HepG2. Kind of data set: Cytotoxicity against human HepG2 cells assessed as decrease in cell viability at 10 to 20 uM after 6 hrs by MTS assay. In kind it is functional, cell-based.
The test system of data set [13] is HepG2. Put plainly: Cytotoxicity against human HepG2 cells assessed as cell viability at 20 uM after 6 hrs by MTS assay. Particulars: HepG2, 6 h, read-out: Activity.
Data set [14] has as its system MEF. Put plainly: Induction of GCLc in NrF2-deficient MEF at 20 uM after 24 hrs by Western blotting relative to control. To be noted: Mus musculus. In kind it is functional, cell-based. A digest of the protocol:
as §1

In data set [15] the target is T1, Nuclear factor erythroid 2-related factor 2 (Mus musculus). Kind of data set: Ratio of compound to sulforaphane activity for induction of nuclear NrF2 mediated GCLc in wild type MEF. In kind it is functional.
In data set [16] the test system is MEF. Kind of data set: Induction of glutathione production in NrF2 deficient MEF at 10 uM after 24 hrs using Elmans reagent relative to control. In kind it is functional, Mus musculus. A digest of the protocol:
as §2

Data set [17] relates to MEF. Put plainly: Induction of glutathione production in NrF2 deficient MEF at 20 uM after 24 hrs using Elmans reagent relative to control. The class given is functional, Mus musculus. A digest of the protocol: as §2
The target of data set [18] is T1, Nuclear factor erythroid 2-related factor 2 (Mus musculus). Kind of data set: Induction of NrF2-mediated glutathione production in wild type MEF at 10 uM after 6 hrs using Elmans reagent relative to control. In kind it is functional. A digest of the protocol:
as §2

Data set [19] addresses T2, Nuclear factor erythroid 2-related factor 2 (Homo sapiens). Kind of data set: Induction of NrF2 in human HepG2 cells after 6 hrs by ARE-luciferase reporter gene assay. The class given is functional, cell-based. The gist of the method:
as §3

Data set [20] deals with HepG2. Kind of data set: Cytotoxicity against human HepG2 cells assessed as decrease in cell viability after 6 hrs by MTS assay. The class given is functional, cell-based.
Data set [21] concerns MEF. Kind of data set: Cytotoxicity against wild type MEF. The class given is cell-based. To be noted: mouse.
The subject of data set [22] is MEF. Kind of data set: Cytotoxicity against NrF2 deficient MEF. In kind it is cell-based. To be noted: mouse.
Data set [23] addresses T2, Nuclear factor erythroid 2-related factor 2 (Homo sapiens). Kind of data set: Ratio of compound to sulforaphane for induction of NrF2 in human HepG2 cells. The class given is functional, cell-based.
Data set [24] deals with T1, Nuclear factor erythroid 2-related factor 2 (Mus musculus). Put plainly: Induction of NrF2-mediated glutathione production in wild type MEF at 10 uM after 9 hrs using Elmans reagent relative to control. In kind it is functional. A digest of the protocol:
as §2

Structures are written as SMILES. The source made the active and inactive calls. No cut-off for these calls is given here.

`C[S+]([O-])CCCCN=C=S` (centres undefined): the outcome (in the data set with HepG2 [1]; in the data set with HepG2 [2]; in [8]) was inactive. The figures for the fold change (FC) in data set [3] and in [4] were 3.5 and 3.2, respectively. For the same molecule, the result in data set [5], in [6] and in data set [7] was Active. The Activity in data set [9] stood at 40%; in data set [10], 20%.

`S=C=NCCc1ccccc1`: the result in the data set on HepG2 [2] was inactive.

`S=C=NCc1ccccc1`: in the data set on HepG2 [2], the outcome was inactive.

Turning to `[Se]=C=NCc1ccccc1` [BENZYLISOSELENOCYANATE], in the data set with HepG2 [11], the viability at 50 µM came out at 0%. Besides, in the data set on HepG2 [12], the result was Active.

For the molecule `[Se]=C=NCCc1ccccc1` [PHENETHYLISOSELENOCYANATE], the viability at 50 µM with HepG2 [11] was determined as 14%. The result in the data set with HepG2 [12] was Active.

With `C[S+]([O-])CCCCN=C=[Se]` (centres undefined) [SUFORAPHANE ISOSELENOCYANATE], the result in the data set on HepG2 [1] and with MEF [14] was inactive. Moreover, the viability at 20 µM in the data set on HepG2 [13] amounted to 50%. Also, in the data set on HepG2 [11], the viability at 50 µM amounted to 0%. For the same molecule, the fold change (FC) in data set [3] was determined as 4.5; in data set [4], 4.1. In addition, the Activity in [15] was 30%; with MEF [16], 90%; in the data set with MEF [17], 70%; in [5], 160%; in data set [7], 5; in [19] it was “Dose-dependent effect”. Further, the Activity result in the data set on HepG2 [20] was “Dose-dependent effect”; in the data set with MEF [21] it was “Non-toxic”; in the data set with MEF [22] it was “Non-toxic”; in data set [9] it was 40%; in [10] it was 20%. Further, the result (in data set [18]; in data set [6]; with HepG2 [12]; in [8]; in data set [24]) was Active. In addition, in data set [23], the Ratio was determined as 4.
